# Screens as filed in PubChem BioAssay.
# The list is not random: actives were taken first. Their share in the collection is about 6.4%.
# MPTP inh: mitochondrial permeability transition pore inhibitors, primary screen, biochemical, isolated mouse mitochondria, absorbance | Ca2+ swelling absorbance, 30 min | inhibition, % at 10 µM | 1.4% of 360,000 active | AID 602449, 2012;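 active = inhibition of 50% or more, scaled per plate between neutral and stimulator controls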;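 also: 0% = DMSO wells given calcium and 100% = 1 mM EGTA wells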
# WT yeast gro inh: growth inhibition of WT strain, primary screen, mitochondrial fusion inhibitor project, WT and mutant strains, chemical genetic | mitochondrial fusion phenotypic screen | inhibition, % at 10 µM | 2.1% of 190,000 active; in the data active = inhibition above about 58%; tested in S. cerevisiae
# EBV gp42 block: Epstein-Barr virus gp42 inhibitors, primary screen, biochemical, uHTS, fluorescence polarization; Glycoprotein 42 (Epstein-Barr virus (strain AG876)), Q1HVG2; Fluorescence polarization binding assay, mP read-out; inhibition, % (tested at 21.74 µM); 0.42% of 220,000 active; AID 1085, 2008; in the data active = inhibition above about 50%
# Target sequence (Q1HVG2 whole entry, looked up): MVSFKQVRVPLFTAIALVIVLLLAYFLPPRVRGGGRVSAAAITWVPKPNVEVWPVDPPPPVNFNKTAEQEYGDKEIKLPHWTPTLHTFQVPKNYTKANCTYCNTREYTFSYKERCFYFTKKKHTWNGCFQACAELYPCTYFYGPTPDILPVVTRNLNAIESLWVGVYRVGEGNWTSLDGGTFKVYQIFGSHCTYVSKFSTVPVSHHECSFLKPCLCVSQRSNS
# CHOP inh: inhibitors of CHOP promoter induction, primary screen, cell-based, unfolded protein response, luciferase reporter; CHO-K1 CHOP-promoter luciferase, tunicamycin-induced, 15-18 h; inhibition, % at 10 µM; 3.8% of 220,000 active; AID 2732, 2010;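 active = compounds that reduced the stress-induced luciferase reporter signal by more than about 70% of percent inhibition, limit read from the data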;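 also: 0% = tunicamycin plus vehicle and 100% = wells without tunicamycin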
# TbMetRS inhib: T. brucei MetRS inhibitors, primary screen, biochemical, luminescence. purified T. brucei MetRS, ATP depletion, Kinase-Glo luminescence. methionyl-tRNA synthetase (Trypanosoma brucei brucei). 0.4% of 360,000 active. inhibition, % at 11.9 µM;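 active = inhibition above a per-plate cutoff of the control wells' mean inhibition plus 3 SD, cut at about 5.5% in these data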;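 also: 0% = DMSO wells median and 100% = median of wells with control inhibitor compound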
#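 technique = Kinase-Glo luminescence, ATP depletion format | system = purified MetRS (methionyl-tRNA synthetase) enzyme from Trypanosoma brucei | timing = 15 min preincubation, 2 h reaction, all 25 °C | evaluation = percent inhibition versus plate control medians | dosing = single dose, 11.9 µM final nominal, 0.9% final DMSO | also added = substrates ATP, L-methionine and bulk Escherichia coli tRNA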
# NR3A LBD binder: binders of NR3A ligand-binding domain, primary screen, biophysical, differential scanning fluorimetry, uHTS; NR3A LBD differential scanning fluorimetry, Tm shift; 0% = protein alone, 100% = glycine-bound protein; Tm shift relative to glycine control, % at 25 µM; 2.5% of 340,000 active;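 active = melting temperature shift of at least 10% of the positive control shift, at one fixed dose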
# * = called active by the depositor; . = no result shown.
SMILES,MPTP inh,WT yeast gro inh,EBV gp42 block,CHOP inh,TbMetRS inhib,NR3A LBD binder
COc1ccc(C2CC(c3cccs3)=NN2C(=O)CSc2nc3c(cnn3-c3ccccc3)c(=O)[nH]2)cc1 (stereo not drawn),1,-11,-10,76*,0,-27
CCOC(=O)N1CCN(C(=O)c2cc(COc3cccc(C(F)(F)F)c3)on2)CC1,0,.,.,.,0,25*
Cc1ccc2c(c1)C1C=CCC1C(C(=O)O)N2 (stereo not drawn),.,3,79*,-10,.,.
Cc1cc(C(=O)NN=Cc2ccc(-c3ccc(F)cc3)o2)c(C)o1,1,.,.,.,-1,16*
Cc1cccc(/C=C\c2nc3ccccc3c(=O)[nH]2)c1,0,-4,4,101*,0,0
COc1ccc(Br)cc1C(=O)NCc1cccnc1,0,1,-14,-3,1,3
CCOC(=O)c1sc(NC(=O)c2ccc(CC)s2)nc1C,1,8,2,71*,0,-2
COc1ccc(NC(=O)c2ccc3c(c2)OCCO3)cc1OC,-1,.,.,.,-1,0
CNC(=O)c1cc2ccc(OC)cc2oc1=O,-2,2,-13,-11,0,-1
CC(/C=C/c1ccc(N(C)C)cc1)=N/N=C1/NC(=O)CC(C(=O)Nc2ccc(Cl)cc2)S1 (stereo not drawn),3,19,-50,71*,0,27*
COc1cc2oc3cc(C)oc(=O)c3c2cc1OC,0,.,-3,11,0,16*
N#CCSc1nnc(COc2ccc3ccccc3c2)o1,2,-64,-15,13,-1,15*
CC(C)OC(=O)CSc1ncnc2c1cnn2Cc1ccccc1,3,0,-6,75*,-1,3
Nc1ccccc1SCC(=O)Nc1ccc(N2CCOCC2)cc1,-1,-2,0,-25,0,0
O=C(Nc1sc2c(c1C(=O)NC1CC1)CCCCCC2)c1ccco1,0,-25,-12,96*,-2,-1
CCOc1cccc(NC(=O)c2cccc(F)c2)c1,-1,-11,-5,0,0,10*
Cc1cc(C(=O)CN2C(=O)c3ccccc3C2=O)c(C)n1C1CC1,0,8,3,-41,0,17*
Cc1ccc(-c2cc(C(=O)N/N=C/c3ccc(Cl)cc3)n[nH]2)o1,-1,.,.,.,0,31*
Cc1cc(C)nc(NS(=O)(=O)c2ccc(NC(=O)c3ccccc3[N+](=O)[O-])cc2)n1,0,.,.,.,-2,-2
CCCCCCC(=O)NNC(=O)c1c(O)c2ccccc2n(CCC)c1=O,4,-12,-18,76*,0,-7
Cc1nn(Cc2ccc(Cl)c(Cl)c2)c(C)c1NC(=O)c1cc(-c2ccco2)on1,30,19,-29,87*,0,-2
O=C(CSCc1nc2scc(-c3cccs3)c2c(=O)[nH]1)Nc1ccccn1,0,.,.,.,0,-2
COC(=O)CCCCC(=O)C1C(=O)CC(C)(C)C(C(=O)OC)C1=O (stereo not drawn),-1,0,-16,2,0,12*
CC(=O)Nc1ccc(-c2cc(-c3ccccc3)nc(-c3ccccc3)n2)cc1,2,0,-11,31,-1,36*
O=S(=O)(NCC1(N2CCOCC2)CCCCC1)c1ccc(Cl)cc1C(F)(F)F,-1,.,.,.,0,0
COc1ccc(C2CC(c3ccccc3F)=NN2c2ccc(S(N)(=O)=O)cc2)cc1 (stereo not drawn),4,.,.,.,0,3
CC(C)(C)c1ccc(C(=O)N2CCNC(=O)C2CC(=O)Nc2ccc(F)cc2)cc1 (stereo not drawn),-1,.,.,.,0,0
CCn1nc(NC(=O)COC)c2cc3cc(C)ccc3nc21,0,.,.,.,-1,0
